TAAR1 antagonist: human TAAR1 antagonism. Q96RJ0. CHO RD-HGA16 TAAR1, Fluo-8 calcium fluorescence, antagonist. inhibition, % at 3 µM. actives 1.5% (n = 360,000). AID 624466;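 active = inhibition above a per-plate cutoff, the mean inhibition of test compounds on that plate plus 3 SD, cut at about 49% in these data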;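 also: 0% = DMSO plus EC80 beta-PEA response and 100% = DMSO alone without agonist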
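Assay system: CHO-derived RD-HGA16 cells stably expressing human TAAR1 plus Gα16. Timing: 140 s kinetic read after compound, 140 s after agonist. Technique: kinetic Fluo-8 calcium fluorescence measurement. Measure: % inhibition of agonist calcium response.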
VLA-4 inh: inhibition in a human VLA-4 binding assay; P13612; VLA-4 expressing cells, ligand binding flow cytometry; inhibition, % (about 7 µM as worked out from the volumes in the protocol); actives 0.2% (n = 330,000); AID 2557; in the data active = inhibition above about 50%
Target sequence (P13612 whole entry, looked up): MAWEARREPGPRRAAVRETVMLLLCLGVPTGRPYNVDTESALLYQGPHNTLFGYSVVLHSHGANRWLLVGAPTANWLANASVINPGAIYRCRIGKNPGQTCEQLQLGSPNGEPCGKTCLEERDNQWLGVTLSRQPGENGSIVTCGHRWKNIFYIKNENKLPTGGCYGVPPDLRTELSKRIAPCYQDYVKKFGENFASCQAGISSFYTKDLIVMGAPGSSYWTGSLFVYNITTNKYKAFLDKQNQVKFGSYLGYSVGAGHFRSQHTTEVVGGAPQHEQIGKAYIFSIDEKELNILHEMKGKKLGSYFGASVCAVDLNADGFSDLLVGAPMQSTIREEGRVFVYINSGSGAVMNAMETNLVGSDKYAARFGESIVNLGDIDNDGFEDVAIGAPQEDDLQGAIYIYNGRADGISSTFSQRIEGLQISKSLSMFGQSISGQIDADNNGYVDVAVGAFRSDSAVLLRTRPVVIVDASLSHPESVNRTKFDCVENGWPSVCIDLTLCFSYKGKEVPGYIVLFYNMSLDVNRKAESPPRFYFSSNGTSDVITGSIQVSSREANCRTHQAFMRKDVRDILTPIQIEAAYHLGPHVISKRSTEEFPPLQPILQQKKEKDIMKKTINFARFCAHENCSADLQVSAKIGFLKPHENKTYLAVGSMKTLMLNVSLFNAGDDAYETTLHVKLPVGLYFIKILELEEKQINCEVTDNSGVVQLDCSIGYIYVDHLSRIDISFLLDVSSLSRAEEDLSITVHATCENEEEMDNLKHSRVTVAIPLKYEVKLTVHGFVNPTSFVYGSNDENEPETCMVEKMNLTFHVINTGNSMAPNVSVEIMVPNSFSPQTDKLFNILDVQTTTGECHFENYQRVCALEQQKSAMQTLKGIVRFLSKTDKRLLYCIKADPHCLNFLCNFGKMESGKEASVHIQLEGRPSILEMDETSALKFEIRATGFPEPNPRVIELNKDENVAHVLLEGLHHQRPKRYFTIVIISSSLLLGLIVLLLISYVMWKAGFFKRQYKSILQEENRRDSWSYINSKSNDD
Rce1 inhib: blocks yeast Ras-converting enzyme | yeast membranes, quenched prenylated peptide cleavage fluorescence | calls only | actives 0.27% (n = 290,000) | AID 2563;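 active = fall in fluorescence gain of 50% or more versus controls, with final raw signal at or below 3038400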;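 also: plate controls were neutral control wells for no effect and wells lacking membranes for full effect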
Platelet DG rel: modulates dense granule release in human platelets. AID 1663. inhibition, %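 (compounds screened at 7.5 µM in platelet-rich plasma)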. human platelet-rich plasma, SFLLRN dense granule ATP release, luminescence. actives 0.22% (n = 300,000);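 active = mean replicate score, as percent of positive control, at or above 50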
TAAR1 agonist: agonists of human TAAR1; Q96RJ0; CHO RD-HGA16 TAAR1, Fluo-8 calcium fluorescence; vehicle wells 0%, saturating PEA agonist 100%; activation, % at 3 µM; actives 0.99% (n = 360,000);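 active = activation above the mean activation of all test compounds in the run plus 3 SD, cut at about 38% in these data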
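Repeats: no replicates (n 1) | Material: CHO-derived RD-HGA16 cells with stable Gα16 and human TAAR1 | Technique: Kinetic Fluo-8 calcium fluorescence | Schedule: 17-24 h seeding, 75 min 37 °C dye, 30 min RT | Evaluation: % activation from peak over basal fluorescence ratio, DMSO-to-PEA scaled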
VLA-4 mod pick: confirmation of allosteric modulators of human VLA-4 integrin; shares compounds with VLA-4 inh; U937 cells, HUTS-21 LIBS mAb binding, flow cytometry; LDV ligand present at threefold Kd; inhibition, % at 6.7 µM; actives 2% (n = 1,300); AID 2813; in the data active = inhibition above about 40%;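 also: 0% = ligand without compound and 100% = no ligand background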
The depositor's hits bear a star; i = inactive; / = no result given. Hits are enriched below; roughly 2.6% of the tested compounds scored in any of these assays.

SMILES	TAAR1 antagonist	VLA-4 inh	Rce1 inhib	Platelet DG rel	TAAR1 agonist	VLA-4 mod pick
Cc1ccc(C(=O)NC(=S)NCc2cccnc2)cc1C	16	55*	i	-2	5	-10
COc1ccc([C@H]2C[C@H](O)[C@@H](n3cc(COC(=O)c4ccccc4)nn3)CN2CC2CCCCC2)cc1	-9	/	/	/	2	/
COC(=O)COc1ccc(NC(=O)C(c2ccccc2)c2ccccc2)cc1	21	50*	i	-10	4	14
CCO[C@H]1OC(C(=O)N2CCN(Cc3ccccc3)CC2)=C[C@@H](C2CCCCC2)[C@@H]1CCCO	-12	53*	i	5	3	0
Cc1ccc2oc(-c3ccccc3)nc2c1	-10	94*	i	19	1	5
O=C(CCc1nc2sc3c(c2c(=O)[nH]1)CCCC3)NCCc1ccc(F)cc1	-7	-7	i	3	7	/
Cc1cccc(CCNC(=O)CCc2nc(-c3ccccc3F)no2)c1	-8	10	/	-7	17	/
Cc1ccc(S(=O)(=O)N2[C@@H](c3cccc(C)c3)C(C(=O)O)=C[C@H]2C(C)(C)C)cc1	-4	-13	/	/	4	3
Nc1cc(-c2ccc(Br)cc2)nn1S(=O)(=O)c1cccc2nsnc12	2	50*	i	5	-1	0
CCc1nc2c(OCc3ccccc3C(=O)OC)cccn2c1N(C)C(=O)Nc1ccccc1OC	-54	/	/	/	2	/
COc1cc(/C=N/NC(=O)c2nnn(-c3nonc3N)c2C(C)C)ccc1O	-1	4	i	9	17	/
COc1cccc2cc(C(N)=O)oc12	0	51*	i	-9	5	-4
O=C(/C=C/c1ccc(OCCCF)cc1)Nc1ccnc(-c2ccncc2)n1	16	-14	i	-1	11	/
CC(=O)Oc1cccc(NC(=O)c2ccc3c(c2)C(=O)N(CC(C)C)C3=O)c1	20	1	i	0	8	/
CC(C)(C)c1csc(NC(=O)C2COc3ccccc3O2)n1 (stereo not drawn)	22	6	i	3	-1	/
O=C(NCCc1ccccc1)C1CCCN(S(=O)(=O)c2cccc3nonc23)C1 (stereo not drawn)	3	27	i	2	9	/
O=C(c1cccc(NC2=NC3CS(=O)(=O)CC3S2)c1)N1CCN(c2cccc(Cl)c2)CC1 (stereo not drawn)	4	10	i	-5	4	i
Cc1ccc(NC(=O)Cn2c(=O)oc3ccccc32)c(C)c1	-15	2	i	-2	2	-11
COc1cc(/C=C/C(=O)OCC(=O)Nc2c(C)n(C)n(-c3ccccc3)c2=O)ccc1O	-6	-2	i	3	1	/
COc1ccc2[nH]c(=O)c(CN(CCO)S(=O)(=O)c3c(C)ccc4nsnc34)cc2c1	15	-8	i	1	11	/
COc1ccc([C@H]2CC(=O)C=C(c3ccc4ccccc4c3)C2)cc1OC	24	0	/	/	3	/
CCOc1ccc(NC(=O)CN(c2cc(C)cc(C)c2)S(=O)(=O)c2c(C)noc2C)cc1	19	53*	i	-14	-1	7
CCN1CCC(Nc2ccnc3cc(Cl)ccc23)CC1	-15	48	i	4	3	-5
CCN=C1SC(C(=O)Nc2cc(Cl)cc(Cl)c2)CC(=O)N1CC (stereo not drawn)	20	0	i	1	5	/
Cc1cc(C)c(S(=O)(=O)c2ccc(F)cc2C)c(Cl)n1	-9	44	i	-4	-3	-14
SMILES	TAAR1 antagonist	VLA-4 inh	Rce1 inhib	Platelet DG rel	TAAR1 agonist	VLA-4 mod pick
CCCC(=O)Nc1cccc(S(=O)(=O)N(C)c2ccccc2)c1	-4	8	i	2	1	/
NC(=O)CN1C(=O)C(=O)N(Cc2ccccc2)C1=O	-14	42	i	4	1	0
O=C(Nc1ccc(OC(F)F)cc1)c1cc(S(=O)(=O)N2CCCCC2)ccc1N1CCOCC1	-16	18	/	/	9	9
O=C(CCC(=O)Nc1ccc(F)cc1)N/N=C/c1ccncc1	15	56*	i	0	4	0
NC(=O)NS(=O)(=O)Oc1ccccc1	-4	50*	i	0	6	-15
CCCCn1c(=O)c2c(nc3n2CCCN3Cc2ccccc2)n(C)c1=O	-9	/	i	-2	0	/
CCO[C@H]1OC(C(=O)Nc2ccccc2)=C[C@@H](C)[C@@H]1CCCO	0	91*	i	0	6	-6
Cc1cc(S(=O)(=O)N2CCN(c3ccccn3)CC2)c(C)cc1Cl	-4	7	i	/	-3	/
O=C(NCc1ccccc1)C1=C[C@H](c2csc3ccccc23)C[C@H](OCc2ccc(CO)cc2)O1	47	9	i	0	11	/
CCc1nc2c(OCCn3cccc3)cccn2c1N(C)C(=O)c1ccco1	-6	/	/	/	0	/
COc1ccc(Nc2ncc(C(=O)O)c3ccccc23)cc1	4	15	i	-5	0	/
CCOCCn1c(=NC(=O)/C=C/c2ccccc2Cl)sc2cc(NC(C)=O)ccc21	-4	43	i	8	1	-9
Cc1nc(NC(=O)COC(=O)C(NC(=O)c2ccco2)C(C)C)c(Cl)cc1Cl (stereo not drawn)	-33	52*	i	0	2	-1
Cc1c(NC(=O)C2CCCN2S(=O)(=O)c2ccccc2)c(=O)n(-c2ccccc2)n1C (stereo not drawn)	-15	5	i	-4	5	3
O=C(Cc1cccs1)Nc1ccc(-c2nnc(-c3ccccc3)o2)cc1	9	15	i	-2	13	/
COc1ccc(CNC(=O)CNS(=O)(=O)c2cccc(C#N)c2)cc1OC	7	-8	i	-4	0	3
Cc1cccc(NC(=O)Cn2c(=O)oc3ccccc32)c1C	-23	-20	i	9	2	-4
O=C(Nc1c[nH]c(=O)[nH]c1=O)c1ccccc1Cl	4	0	i	1	1	/
O=C1NC[C@H](CCCCN2C[C@H](Cc3ccccc3)N(CCc3ccc(O)cc3)C(=O)C2=O)N(CC2CCCCC2)C1=O	10	/	/	/	3	/
O=C(C(=O)N1CCN(Cc2ccc3c(c2)OCO3)CC1)c1c[nH]c2ccccc12	7	9	i	-6	7	/
COc1ccccc1N(CC(=O)NCCSc1ccccc1)S(C)(=O)=O	-3	10	i	11	1	/
CCC(=O)N(Cc1cc2cc(OC)ccc2[nH]c1=O)c1ccccc1OC	-4	/	/	/	2	/

From PubChem
